Screens deposited in PubChem by several laboratories.
Only some compounds are listed: those with a hit (about 6.8% of all), similar ones and a draw of the others.
core dimer inh = inhibitors of HCV core protein dimerization, primary screen, biochemical, TR-FRET, high-throughput. TR-FRET GST/Flag-core106 dimerization, 1536-well. inhibition, % at 5 µM. 300,000 tested, 0.33% active. AID 1899, 2009;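 active = inhibition above the mean of all tested compounds plus 3 SD, set per screening campaign, cut at about 45% in these data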
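System – GST-tagged and Flag-tagged HCV core protein residues 1-106 · Repeats – one well for each compound · Technique – TR-FRET 671 and 617 nm emission · Doses – one concentration, 5 µM, in 0.5% DMSO · Times – 4 h, 22.5 °C incubation · Also added – Eu donor and XL665 acceptor anti-tag antibodies · Measure – percent inhibition of core106 dimerization signal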
PHOSPHO1 inh = PubChem AID 1565. recombinant PHOSPHO1, absorbance phosphatase assay. Phosphoethanolamine/phosphocholine phosphatase (Homo sapiens), Q8TCT1. inhibition, % at 13.3 µM. 290,000 tested, 1.1% active; in the data active = inhibition above about 60%
Target sequence (Q8TCT1 whole entry, looked up): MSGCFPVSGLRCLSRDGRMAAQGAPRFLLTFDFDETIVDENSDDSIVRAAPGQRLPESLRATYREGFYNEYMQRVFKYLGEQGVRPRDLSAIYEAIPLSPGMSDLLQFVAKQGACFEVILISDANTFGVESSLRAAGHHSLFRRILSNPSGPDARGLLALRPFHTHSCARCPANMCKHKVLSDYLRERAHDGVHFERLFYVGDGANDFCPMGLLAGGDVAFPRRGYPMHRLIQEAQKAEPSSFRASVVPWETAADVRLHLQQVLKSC
AI-2 QS mod = Vibrio harveyi AI-2 quorum sensing modulators, primary screen, JMH597 strain, luminescence/OD600 ratio; Vibrio harveyi JMH597 AI-2 luminescence/OD600 ratio, 9 h; stronger effect = lower value; strain lacks LuxN and CqsS sensors; 0 = neutral-control median; activity change, % at 7.5 µM; 300,000 tested, 0.4% active; in the data active = activity change below about -75%, passing the limit was not always enough; inconclusive = no clear call, values can overlap the other calls;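 also: luminescence divided by OD600 gain over 9 h not by final OD600 alone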
HSF1 activator = HSF-1 activators, primary screen, NIH3T3-HGL cells, MG132 stress, luminescence, single point | NIH3T3-HGL HSF-1 luciferase reporter, 8 h; 100% = twice DMSO control signal | activation, % at 9 µM | 300,000 tested, 1.7% active;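 active = mean replicate activation of at least 50% with a set share of replicates each reaching 50%; inconclusive = only one of those two conditions met; inactive = mean below 50% and too few replicates reaching it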
HSF1 inhib = HSF1 inhibitors in luciferase reporter cells, primary screen, cell-based, NIH3T3, luminescence | NIH3T3-HGL HSE-luciferase, MG132-induced, luminescence 8 h; stronger effect = lower value | activity change, negative = inhibition, % at 7.5 µM (by protocol) | 300,000 tested, 0.77% active | AID 2098, 2009;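 active = more than half of replicate wells show activity change below -50%, luminescence cut by over half; inconclusive = some wells, but at most half, below -50%; inactive = no replicate well below -50%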;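 also: luciferase reports HSF-1 transcriptional activity via heat shock element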
ALR H2O2 inh = inhibitors of human ALR sulfhydryl oxidase, primary screen, biochemical, H2O2 detection, HRP-luminol luminescence, single point; inhibition, % (test concentration not listed); purified ALR, DTT oxidation; 290,000 tested, 3.8% active; FAD-linked sulfhydryl oxidase ALR (Homo sapiens), P55789;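 active = mean replicate inhibition above about 79%, with every replicate also reaching it, limit read from the data; inconclusive = only one of the two criteria met; inactive = mean below limit and not every replicate reaching it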
Target sequence (P55789 whole entry, looked up): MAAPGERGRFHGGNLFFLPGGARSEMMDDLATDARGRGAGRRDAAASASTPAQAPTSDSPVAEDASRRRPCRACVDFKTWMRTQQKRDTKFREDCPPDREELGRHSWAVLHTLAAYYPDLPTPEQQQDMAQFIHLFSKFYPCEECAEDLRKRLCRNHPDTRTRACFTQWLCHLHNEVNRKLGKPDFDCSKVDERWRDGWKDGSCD
Hits are given with their value; n = inactive; u = inconclusive; x = no result shown.

SMILES | core dimer inh | PHOSPHO1 inh | AI-2 QS mod | HSF1 activator | HSF1 inhib | ALR H2O2 inh
Cc1nn(-c2ccccc2)c(C)c1/C=N/n1cnnc1 | n | n | n | n | n | x
CCOC(=O)N1CCC(NC(=O)CS(=O)Cc2nc(-c3ccc(C)cc3)oc2C)CC1 (stereo unspecified) | n | n | n | n | n | 99
O=C(O)c1cccc(Cn2c(Cl)c(/C=N/NC(=O)c3ccc(O)cc3)sc2=O)c1 | n | n | n | n | n | n
Cc1cccc(N2CCN(C(=O)CCS(=O)(=O)c3ccc4c(c3)oc(=O)n4C)CC2)c1C | n | n | n | n | n | n
Nc1cccc(-c2cc3ccccc3oc2=O)c1 | n | n | n | n | n | 99
S=c1[nH]nc(-c2cccc(Cl)c2)n1Cc1ccccc1 | n | 68.9 | n | n | n | n
O=C(CSc1nnc2scc(-c3ccccc3)n12)Nc1nsc(-c2ccccc2)n1 | n | 67 | n | n | n | n
Cc1ccc(NC(=O)c2ccc([N+](=O)[O-])o2)cc1S(=O)(=O)N1CCOCC1 | n | n | n | 75 | n | n
Cc1cccc(-c2nnc(SCC(=O)c3ccc(O)cc3O)n2C)c1 | n | n | n | n | n | n
O=C(CSCc1cnn(-c2ccccc2)c1-n1cccc1)NCc1ccccn1 | n | n | n | n | n | 81
C=CCn1c(CSc2nc3ccccc3s2)n[nH]c1=S | n | 106 | n | n | n | n
C=C(C)Cn1c(NCCC)nc2c1c(=O)n(C)c(=O)n2C | n | n | n | n | -53 | n
O=C(Cc1ccc(Br)cc1)N1CCN(c2ccccc2)CC1 | n | n | n | n | n | 98
c1ccc(CSc2nnc(-c3cccs3)n2Cc2ccco2)cc1 | n | n | n | n | n | n
O=C(NNC(=O)c1cccs1)c1ccc(Br)o1 | n | n | x | x | x | 95.8
CCCCCCCc1c(C#N)c(N)[nH]c(=S)c1C#N | n | n | n | n | n | 95.9
O=C(COc1cc2oc(=O)cc(-c3ccccc3)c2cc1Cl)NC(Cc1c[nH]c2ccc(O)cc12)C(=O)O (stereo unspecified) | n | n | n | n | n | x
COc1ccc(C2CC(O)(c3ccccc3)Oc3cc(OC)c(OC)c(OC)c32)cc1 (stereo unspecified) | n | n | n | n | n | x
CCN(CC)CC(=O)Nc1ccc2c(c1)N(C(=O)CN(CC)CC)c1ccccc1CC2 | n | n | n | n | n | n
O=C(NCc1ccc(Cl)cc1)C(=O)NCC1OCCCN1S(=O)(=O)c1cccs1 (stereo unspecified) | n | n | n | n | n | n
Cc1ccc(N/C=C(/C#N)c2ccsc2)cc1 | n | n | u | 53 | n | 98
O=C(Cc1ccc(F)cc1)Nc1ccc(S(=O)(=O)N2CCCC2)cc1 | n | x | n | n | n | n
C=CCc1cccc(CNc2ccc(Br)cc2)c1O | n | n | n | n | n | 98
CSc1cccc(NC(=O)CCCNC(=O)c2ccc(Cl)cc2)c1 | n | n | n | n | n | n
O=C(O)CC/C(=C\c1ccccc1[N+](=O)[O-])c1nc2ccccc2s1 | n | n | n | n | n | 97
SMILES | core dimer inh | PHOSPHO1 inh | AI-2 QS mod | HSF1 activator | HSF1 inhib | ALR H2O2 inh
COC1(OC)C(/C=C/c2ccc(Cl)cc2)C(C#N)(C#N)C1(OC)OC (stereo unspecified) | n | n | n | 99 | n | n
CCOc1ccc(OCCCC(=O)N(C)CC(=O)Nc2ccc(N3CCOCC3)cc2)cc1 | n | x | n | n | n | n
COc1ccc(N2C(=O)CC(Sc3ncn[nH]3)C2=O)c(OC)c1 (stereo unspecified) | n | 92.2 | n | n | n | n
COc1ccc(NC(=O)c2ccc3c(SCC(=O)O)c4c(nc3c2)CCCC4)c(OC)c1 | n | n | n | n | n | x
Cc1nc(COC(=O)c2ccc(S(=O)(=O)N3CCCC3)cc2)cs1 | n | 81 | n | n | n | n
Fc1ccc(NC(=S)Nc2ccc(F)c(Cl)c2)cc1Cl | n | 95 | n | n | n | n
COC/C=C/C1=CC2=CC(=O)C(C)(OC(=O)c3cnc4ccccc4n3)C(=O)C2=CN1c1ccccc1 (stereo unspecified) | n | n | n | n | n | n
Cc1ccc(C(=O)CCC(=O)OC(C)C(=O)NC2CCCCC2C)cc1 (stereo unspecified) | x | x | x | x | x | n
COc1ccc(NC(=O)CN2C(=O)NC(C)(C3CC3)C2=O)cc1S(=O)(=O)N1CCOCC1 (stereo unspecified) | x | x | x | x | x | n
Cc1ccc(C(=O)n2cnnc2N)cc1 | n | n | n | 66 | n | n
Cc1cccc(-n2ccnc2CN2CCN(C(C)C)C(CCO)C2)c1 (stereo unspecified) | n | n | n | n | n | n
Cc1ccccc1CSc1nnc(-c2cccs2)n1Cc1ccco1 | n | n | n | n | n | n
C=C(NC(=O)C(=C)NC(=O)c1csc(C2=NC3c4csc(n4)C4NC(=O)c5csc(n5)C(C(C)(O)C(C)O)NC(=O)C5CSC(=N5)/C(=C/C)NC(=O)C(C(C)O)NC(=O)c5csc(n5)C3(CC2)NC(=O)C(C)NC(=O)C(=C)NC(=O)C(=C)NC(=O)C(C(C)C)NC2C=Cc3c(C(C)O)cc(nc3C2O)C(=O)OC4C)n1)C(N)=O (stereo unspecified) | x | x | x | n | n | x
COc1cccc(-c2cc(C(=O)Nc3cnn(Cc4ccc(F)cc4)c3)no2)c1 | n | n | n | n | n | n
CCOc1c2ccc(C(=O)NCc3ccccc3OC)cc2nn1CC | n | n | n | n | -66.5 | n
C/C(=N\NC(=O)c1cccc(N/N=C(\C)c2cc(O)ccc2O)c1)c1cc(O)ccc1O | n | n | n | 64 | n | u
CCCn1c(C)cc(C(=O)COC(=O)c2cc(S(=O)(=O)NCC(C)C)c(Cl)cc2Cl)c1C | n | n | n | n | n | x
Fc1ccc(Nc2nc3ccccc3s2)cc1 | n | n | n | n | n | n
CCOC(=O)N1CCC(NC(=O)c2cccs2)CC1 | n | n | n | 67 | n | n
COc1ccc(C2CC(=O)C=C(NCc3ccc4c(c3)OCO4)C2)cc1 (stereo unspecified) | n | 61 | n | n | n | n
O=C(/C=C\Nc1ccc2c(c1)OCO2)c1ccccn1 | n | n | n | n | -72 | n
COc1cccc(NC(=O)[C@H](C)NC(=O)N2CCn3c2nc2ccccc23)c1 | n | 65 | n | n | n | n
O=C(/C=C/c1ccco1)N1CCN(c2ccccc2)CC1 | n | n | n | n | n | n
CCc1nnc(NC(=O)c2cccc(S(=O)(=O)N3CCCCC3)c2)s1 | n | n | n | n | -56 | n
Clc1ccccc1CN(Cc1ccco1)Cc1nnnn1C1CCCC1 | n | n | n | 69 | n | x
S=c1[nH]nc(-c2ccncc2)n1/N=C/c1cn(-c2ccccc2)nc1-c1ccccc1 | n | 90 | n | n | n | n
CC(Oc1ccc(Cl)cc1)C(=O)NNC(=S)NC(=O)c1ccco1 (stereo unspecified) | n | n | n | n | n | 98
